According to ChEMBL document CHEMBL1128748, “Novel acridine-triazenes as prototype combilexins: synthesis, DNA binding, and biological activity” (J Med Chem, 1995):

What was measured:
[1] = tested on: Nucleic Acid; experiment: Inhibitory concentration against ethidium in DNA-binding assay with [poly(dA-dT)]2 (synthetic oligonucleotide); assay type: nucleic-acid assay
Procedure, shortened: (§1)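 Quenching of DNA-bound ethidium at pH 5.0 (9.3 mM NaCl, 2 mM NaOAc, 0.1 mM EDTA, ionic strength 0.01 M). Synthetic DNA 20 μM with 2 μM ethidium bromide, 20 °C. Drug added serially from about 5 mM DMSO stock. Excitation 546 nm, emission 595 nm. Q is the drug concentration giving 50% fluorescence loss, mean of three.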

[2] = tested on: A2780; experiment: Concentration required to inhibit the cell growth by 50 % after 96 hr […].; assay type: functional, cell-based; details: Homo sapiens, A2780, 96 h
Procedure, shortened: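 A2780 cells in DMEM with 10% FCS, glutamine, insulin and hydrocortisone, plated at (0.1–5) × 10³ per well and attached overnight. DMSO stocks (≤0.5% v/v) were diluted in pH 7.0 buffer. Continuous drug exposure for 96 h. TCA fixation, sulforhodamine B staining, Tris solubilization, absorbance at 540 nm. IC50 taken against solvent-treated drug-free controls.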

[3] = tested on: Calf thymus DNA; experiment: Inhibitory concentration against ethidium in DNA-binding assay; assay type: nucleic-acid assay; details: Bos taurus
Procedure, shortened: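 Ethidium displacement from CT-DNA at pH 5.0 (9.3 mM NaCl, 2 mM NaOAc, 0.1 mM EDTA), with 1.26 μM ethidium bromide and 1 μM CT-DNA, 20 °C. Drug added serially from about 5 mM DMSO stock. Excitation 546 nm, emission 595 nm. CC50 is the concentration halving bound-ethidium fluorescence, mean of three.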

[4] = tested on: Calf thymus DNA; experiment: Change in DNA-melting (deltaTm) with calf thymus DNA at pH 7.0; assay type: functional; details: Bos taurus
Procedure, shortened: (§2)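 Thermal denaturation in stoppered quartz cuvettes. DNA in 10 mM sodium phosphate, 1 mM EDTA, at pH 6.00 (CT-DNA, poly(dA-dT), poly(dG-dC)) or pH 7.00 (CT-DNA only). Working DNA 100 μM; ligand added in DMSO to 20 μM final (drug:DNA 1:5). DMSO up to 6.25% v/v, with linear correction. Heated at 1 °C/min and followed by A260. ΔTm is ligand minus drug-free control, mean of three.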

[5] = tested on: Nucleic Acid; experiment: Induced change in DNA-melting (deltaTm) with [poly(dA-dT)]2 at […]; assay type: functional; procedure, shortened: as §2
[6] = tested on: L1210; experiment: Concentration required to inhibit the cell growth by 50 % after 48 hr in L1210 leukemic cells.; assay type: functional, cell-based; details: Mus musculus, L1210, 48 h
Procedure, shortened: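 Mouse L1210 leukemia cells at 5 × 10³ cells/mL. Exposed to drug for 48 h at 37 °C; stocks held ≤0.5% v/v DMSO. Surviving cells were counted with a Coulter counter against drug-free controls to give IC50. Run in duplicate.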

[7] = tested on: Nucleic Acid; experiment: Inhibitory concentration against DNA-bound ethidium for cytotoxicity; assay type: functional
[8] = tested on: Calf thymus DNA; experiment: Change in DNA-melting (deltaTm) with calf thymus DNA at […]; assay type: functional; details: Bos taurus; procedure, shortened: as §2
[9] = tested on: Nucleic Acid; experiment: Induced change in DNA-melting (deltaTm) with [poly(dG-dC)]2 at […]; assay type: functional; procedure, shortened: as §2
[10] = tested on: Nucleic Acid; experiment: Inhibitory concentration against ethidium in DNA-binding assay with [poly(dG-dC)]2 (synthetic oligonucleotide); assay type: nucleic-acid assay; procedure, shortened: as §1
[11] = tested on: Calf thymus DNA; experiment: (§3) Induced change in DNA-melting (deltaTm) with calf thymus DNA at pH 7.0; assay type: nucleic-acid assay; details: Bos taurus; procedure, shortened: as §2
[12] = tested on: Calf thymus DNA; experiment: Induced change in DNA-biphasic melting (deltaTm) with calf thymus DNA at […]; assay type: functional; details: Bos taurus; procedure, shortened: as §2
[13] = tested on: Calf thymus DNA; experiment: Induced change in DNA-melting (deltaTm) with calf thymus DNA at […]; assay type: functional; details: Bos taurus; procedure, shortened: as §2
[14] = tested on: Calf thymus DNA; experiment: Induced change in DNA-biphasic melting (deltaTm) with calf thymus DNA at pH 7.0; assay type: functional; details: Bos taurus; procedure, shortened: as §2
[15] = tested on: L1210; experiment: Inhibitory concentration against L1210 leukemic cell proliferation over 24 hr; details: Mus musculus, L1210, 24 h
[16] = tested on: Nucleic Acid; experiment: Induced change in DNA-melting (deltaTm) with [poly(dA-dT)]2 at pH 65.0; assay type: functional; procedure, shortened: as §2
[17] = tested on: Calf thymus DNA; experiment: as §3; assay type: functional; details: Bos taurus; procedure, shortened: as §2

Q [1] [µM] | IC50 [2] [µM] | Q [3] [µM] | IC50 [6] [µM] | Q [10] [µM] | Tm shift [11] [°C] | IC50 [15] [µM] | Structure (SMILES) | Tm shift [4] [°C] | Tm shift [5] [°C] | CC50 [7] [µM] | Tm shift [8] [°C] | Tm shift [9] [°C] | Tm shift [12] [°C] | Tm shift [13] [°C] | Tm shift [14] [°C] | Tm shift degreeC [16] [°C] | Tm shift [17] [°C]
15 | 3.5 | 26 | 3.4 | 45 | – | – | Cc1nc(-c2c3ccccc3nc3ccccc23)sc1CCOC(=O)c1ccc(N/N=N/c2ccc(C(=O)OCCN3CCCC3)cc2)cc1 | 1.4 | 1.5 | 2.8 | 2.9 | 0.3 | – | – | – | – | –
11 | – | 13 | > 100 | 14 | 7.7 | – | O=C(OCCN1CCCCC1)c1ccc(/N=N/Nc2ccc(C(=O)OCCN3CCCCC3)cc2)cc1 | – | – | 5.7 | 14.5 | – | – | – | – | – | –
17 | 2.6 | 28 | 32 | 39 | – | – | Cc1nc(-c2c3ccccc3nc3ccccc23)sc1CCOC(=O)c1ccc(N/N=N/c2ccc(C(=O)OCCN3CCOCC3)cc2)cc1 | – | 0.9 | 6.1 | – | – | 2.4 | – | – | – | –
22 | > 100 | 21 | – | 19 | – | – | Cc1nc(-c2c3ccccc3nc3ccccc23)sc1CCO | < 0.2 | 0.7 | 190 | 1 | < 0.2 | – | – | – | – | –
24 | 0.47 | 20 | 2.7 | 14 | – | – | Nc1ccc2cc3ccc(N)cc3nc2c1 [PROFLAVINE] | 11.5 | 24.4 | – | – | 7 | – | 16.4 | – | – | –
14 | 3.9 | 27 | 6.2 | 52 | 1.5 | – | Cc1nc(-c2c3ccccc3nc3ccccc23)sc1CCOC(=O)c1ccc(N/N=N/c2ccc(C(=O)OCCN3CCCCC3)cc2)cc1 | – | 1.9 | 3.2 | 2.4 | 0.2 | – | – | – | – | –
16 | 3.1 | 35 | 3.2 | 66 | – | – | Cc1nc(-c2c3ccccc3nc3ccccc23)sc1CCOC(=O)c1ccc(/N=N/Nc2ccc(C(=O)OCCN(C)C)cc2)cc1 | – | 1.7 | 3.6 | – | < 0.2 | 3 | – | 1.8 | – | –
12 | 16 | 18 | 66 | 31 | – | – | Cc1nc(-c2c3ccccc3nc3ccccc23)sc1CCOC(=O)c1ccc(N/N=N/c2ccc(C(=N)N)cc2)cc1 | – | 2.4 | 2.9 | – | – | – | – | – | – | –
19 | > 100 | 25 | 100 | 33 | – | – | CC(=O)c1ccc(N/N=N/c2ccc(C(=O)OCCc3sc(-c4c5ccccc5nc5ccccc45)nc3C)cc2)cc1 | – | – | 123 | – | – | – | – | – | – | –
14 | 3.8 | 17 | 3 | 34 | – | – | Cc1nc(-c2c3ccccc3nc3ccccc23)sc1CCOC(=O)c1ccc(/N=N/Nc2cccc(C(=O)OCCN(C)C)c2)cc1 | – | 1.6 | 1.2 | – | < 0.2 | 2.1 | – | – | – | –
24 | > 100 | 20 | – | 17 | – | – | Cc1nc(-c2c3ccccc3nc3ccccc23)sc1CCOC(=O)c1ccc(N)cc1 | 0.4 | 0.8 | 230 | 1.1 | – | – | – | – | – | –
5 | – | 9 | 32 | 19 | – | – | N=C(N)c1ccc(/N=N/Nc2ccc(C(=N)N)cc2)cc1 [DIMINAZENE] | 7.9 | – | 4.4 | 9.3 | – | – | – | – | – | –
– | > 100 | – | 67 | – | – | – | Nc1ccc2c(=O)c3ccc(N)cc3[nH]c2c1 | – | – | – | – | – | – | – | – | – | –
25 | 0.1 | 3.8 | – | 4.5 | – | 0.05 | COc1cc(NS(C)(=O)=O)ccc1Nc1c2ccccc2nc2ccccc12 [AMSACRINE] | 1 | 4 | 8.9 | – | – | – | – | – | – | –
21 | 5.3 | 26 | 28 | 36 | – | – | Cc1nc(-c2c3ccccc3nc3ccccc23)sc1CCOC(=O)c1ccc(N/N=N/c2ccc(C(N)=O)cc2)cc1 | – | – | 96 | – | – | – | – | – | – | –
23 | > 100 | 22 | 80 | 18 | – | – | c1ccc(-c2c3ccccc3nc3ccccc23)cc1 | 0.4 | – | 175 | 1.3 | 0.4 | – | – | – | 0.6 | –
22 | 1.2 | 19 | 2 | 16 | – | – | Nc1ccc2c(-c3ccccc3)c3ccc(N)cc3nc2c1 | 6.9 | 20.3 | – | 11.7 | 3.3 | – | – | – | – | –
14 | – | 15 | > 100 | 17 | – | – | O=C(OCCN1CCOCC1)c1ccc(/N=N/Nc2ccc(C(=O)OCCN3CCOCC3)cc2)cc1 | – | – | 6.8 | 3.6 | – | – | – | – | – | 1.4

Structure (SMILES) | Q [1] [µM] | IC50 [2] [µM] | Q [3] [µM] | IC50 [6] [µM] | Q [10] [µM] | Tm shift [11] [°C] | IC50 [15] [µM] | Tm shift [4] [°C] | Tm shift [5] [°C] | CC50 [7] [µM] | Tm shift [8] [°C] | Tm shift [9] [°C] | Tm shift [12] [°C] | Tm shift [13] [°C] | Tm shift [14] [°C] | Tm shift degreeC [16] [°C] | Tm shift [17] [°C]
c1ccc2nc3ccccc3cc2c1 [ACRIDINE] | 26 | > 100 | 24 | 45 | 22 | – | – | 0.7 | 0.7 | 142 | 1.7 | 0.8 | – | – | – | – | –
